In paper PMC7145530 (Nucleic Acids Research, 2019):
Where two headings read alike, the source gives them in different places.

Experiments:
[1] = molecular target: T1, ALKBH3 (Homo sapiens, UniProt Q96Q83); assay: Isothermal titration calorimetry; format: binding; details: ITC, 25°C; 1 mM peptide into 15 μM ALKBH3
T1 sequence (Q96Q83 1-286): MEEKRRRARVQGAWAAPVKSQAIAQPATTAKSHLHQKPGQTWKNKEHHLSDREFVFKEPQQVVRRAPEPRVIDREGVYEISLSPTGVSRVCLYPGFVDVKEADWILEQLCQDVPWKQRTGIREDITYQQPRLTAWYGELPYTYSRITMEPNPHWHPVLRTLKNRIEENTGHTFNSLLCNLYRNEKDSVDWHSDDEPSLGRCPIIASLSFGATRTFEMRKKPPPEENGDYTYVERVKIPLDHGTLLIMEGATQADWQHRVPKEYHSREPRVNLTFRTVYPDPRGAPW

[2] = molecular target: T1, ALKBH3; assay: Demethylation assay by direct detection of formaldehyde; format: biochemical; details: ferrozine 1 mM or succinate 5 mM; ALKBH3 0.2 μM, RAD51C 4.0 μM
[3] = tested on: ALKBH2; assay: Yeast two-hybrid with ALKBH2; format: binding, human; details: strain pJ69-4A; growth on dropout plates and lacZ reporter
In short: (§1)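 Full-length ALKBH2 or ALKBH3 fused to Gal4 binding domain (pGBKT7) was co-transformed with Gal4 activation domain (pACT2) fusions of RAD51, RAD51B, RAD51C, RAD51D, XRCC2 or XRCC3, or empty vectors. Transformants were selected on SD -Leu -Trp plates at 30°C for 2–3 days, then spotted on -His (triple) or -His -Ade (quadruple) dropout plates. lacZ was scored qualitatively by X-gal filter assay.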

[4] = molecular target: T1, ALKBH3; assay: Yeast two-hybrid with ALKBH3; format: binding; details: strain pJ69-4A; growth on dropout plates and lacZ reporter
In short: as §1

[5] = molecular target: T2, His-tagged RAD51C (HIS-RAD51C) (human, UniProt O43502 1-376); assay: pull-down
T2 sequence (looked up): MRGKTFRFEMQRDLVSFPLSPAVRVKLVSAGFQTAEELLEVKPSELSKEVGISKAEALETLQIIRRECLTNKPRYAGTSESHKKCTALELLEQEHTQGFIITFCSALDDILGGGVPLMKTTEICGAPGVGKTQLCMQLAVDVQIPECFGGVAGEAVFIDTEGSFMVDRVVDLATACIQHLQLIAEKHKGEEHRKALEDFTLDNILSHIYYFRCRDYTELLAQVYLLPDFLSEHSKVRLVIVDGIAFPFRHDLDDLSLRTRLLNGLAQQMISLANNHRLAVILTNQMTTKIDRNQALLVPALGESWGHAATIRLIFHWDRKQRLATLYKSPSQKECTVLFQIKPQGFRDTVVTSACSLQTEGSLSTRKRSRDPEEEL

[6] = molecular target: T1, ALKBH3; details: ssDNA substrate; cited from earlier work
[7] = molecular target: T1, ALKBH3; assay: Steady-state; format: biochemical; details: 3′-tailed DNA 0.6–9.6 μM, ALKBH3 0.2 μM, RAD51C or RAD51CΔ42–52 4 μM, FDH-coupled
[8] = tested on: RAD51C; assay: Yeast two-hybrid of ALKBH3 fragments with RAD51C; format: binding, human; details: ALKBH3 fragments (pGBKT7) with pACT2-RAD51C
In short: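 Yeast co-transformed with Gal4 binding-domain (pGBKT7) and activation-domain constructs were plated on SD −Leu −Trp at 30°C for 2–3 days. HIS and ADE2 reporters were scored by spotting onto −Leu −Trp −His or −Leu −Trp −His −Ade plates. lacZ was checked qualitatively by X-gal filter assay.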

[9] = molecular target: T3, ALKBH3 protein (recombinant, used for ITC) (human, UniProt Q96Q83 1-286); assay: ITC
T3 sequence (looked up): T1 sequence (Q96Q83 1-286)

Molecule: QTAEELLEV [p33–41]
- binding to ALKBH3 [1]: failed to bind ALKBH3 under these conditions

Molecule: O=C(O)CCC(=O)O [succinate, reference compound]
- inhibition of ALKBH3 with RAD51C present [2]: presence of RAD51C could not alleviate the inhibitory effect of ferrozine and succinate

Molecule: O=S(=O)([O-])c1ccc(-c2nnc(-c3ccccn3)nc2-c2ccc(S(=O)(=O)[O-])cc2)cc1.[Na+].[Na+] [ferrozine, reference compound]
- inhibition of ALKBH3 with RAD51C present [2]: presence of RAD51C could not alleviate the inhibitory effect of ferrozine and succinate

Molecule: RAD51: human recombinase RAD51
- yeast two-hybrid interaction with ALKBH2 [3]: could not detect any interaction
- yeast two-hybrid interaction with ALKBH3 [4]: not with RAD51

B1: RAD51C-NTD: NTD consisting of 1–66 amino acid residues (protein)
chain: MRGKTFRFEMQRDLVSFPLSPAVRVKLVSAGFQTAEELLEVKPSELSKEVGISKAEALETLQIIRR
modifications: left off: Gal4 activation domain, end not stated, kept
- yeast two-hybrid interaction with ALKBH3 [4]: robust interaction

B2: RAD51CΔ33–41 (protein)
chain: MRGKTFRFEMQRDLVSFPLSPAVRVKLVSAGFKPSELSKEVGISKAEALETLQIIRRECLTNKPRYAGTSESHKKCTALELLEQEHTQGFIITFCSALDDILGGGVPLMKTTEICGAPGVGKTQLCMQLAVDVQIPECFGGVAGEAVFIDTEGSFMVDRVVDLATACIQHLQLIAEKHKGEEHRKALEDFTLDNILSHIYYFRCRDYTELLAQVYLLPDFLSEHSKVRLVIVDGIAFPFRHDLDDLSLRTRLLNGLAQQMISLANNHRLAVILTNQMTTKIDRNQALLVPALGESWGHAATIRLIFHWDRKQRLATLYKSPSQKECTVLFQIKPQGFRDTVVTSACSLQTEGSLSTRKRSRDPEEEL
modifications: left off: Gal4 activation domain, end not stated, kept
- yeast two-hybrid interaction with ALKBH3 [4]: partially affected

B3: RAD51CΔ53–66 (protein)
chain: MRGKTFRFEMQRDLVSFPLSPAVRVKLVSAGFQTAEELLEVKPSELSKEVGIECLTNKPRYAGTSESHKKCTALELLEQEHTQGFIITFCSALDDILGGGVPLMKTTEICGAPGVGKTQLCMQLAVDVQIPECFGGVAGEAVFIDTEGSFMVDRVVDLATACIQHLQLIAEKHKGEEHRKALEDFTLDNILSHIYYFRCRDYTELLAQVYLLPDFLSEHSKVRLVIVDGIAFPFRHDLDDLSLRTRLLNGLAQQMISLANNHRLAVILTNQMTTKIDRNQALLVPALGESWGHAATIRLIFHWDRKQRLATLYKSPSQKECTVLFQIKPQGFRDTVVTSACSLQTEGSLSTRKRSRDPEEEL
modifications: left off: Gal4 activation domain, end not stated, kept
- yeast two-hybrid interaction with ALKBH3 [4]: remained unaffected

B4: ΔNTD: remaining amino acid residues (67–376) of RAD51C (protein)
chain: ECLTNKPRYAGTSESHKKCTALELLEQEHTQGFIITFCSALDDILGGGVPLMKTTEICGAPGVGKTQLCMQLAVDVQIPECFGGVAGEAVFIDTEGSFMVDRVVDLATACIQHLQLIAEKHKGEEHRKALEDFTLDNILSHIYYFRCRDYTELLAQVYLLPDFLSEHSKVRLVIVDGIAFPFRHDLDDLSLRTRLLNGLAQQMISLANNHRLAVILTNQMTTKIDRNQALLVPALGESWGHAATIRLIFHWDRKQRLATLYKSPSQKECTVLFQIKPQGFRDTVVTSACSLQTEGSLSTRKRSRDPEEEL
modifications: left off: Gal4 activation domain, end not stated, kept
- yeast two-hybrid interaction with ALKBH3 [4]: completely abrogated the interaction

B5: RAD51CΔ1–18 (protein)
chain: LSPAVRVKLVSAGFQTAEELLEVKPSELSKEVGISKAEALETLQIIRRECLTNKPRYAGTSESHKKCTALELLEQEHTQGFIITFCSALDDILGGGVPLMKTTEICGAPGVGKTQLCMQLAVDVQIPECFGGVAGEAVFIDTEGSFMVDRVVDLATACIQHLQLIAEKHKGEEHRKALEDFTLDNILSHIYYFRCRDYTELLAQVYLLPDFLSEHSKVRLVIVDGIAFPFRHDLDDLSLRTRLLNGLAQQMISLANNHRLAVILTNQMTTKIDRNQALLVPALGESWGHAATIRLIFHWDRKQRLATLYKSPSQKECTVLFQIKPQGFRDTVVTSACSLQTEGSLSTRKRSRDPEEEL
modifications: left off: Gal4 activation domain, end not stated, kept
- yeast two-hybrid interaction with ALKBH3 [4]: remained unaffected

B6: GST-ALKBH3 fusion protein (natural protein, human, UniProt Q96Q83 1-286, looked up)
chain: T1 sequence (Q96Q83 1-286)
- binding result [5]: binds

B7: ALKBH3: human oxidative demethylase ALKBH3, tag-less recombinant (protein)
chain: T1 sequence (Q96Q83 1-286)
modifications: left off: Gal4 DNA-binding domain, end not stated, kept
- Km [6]: 1.9 µM
- kcat/KM [6]: 14500 M⁻¹ s⁻¹
- Km [7]: 1.4 µM

B8: ALKBH3 (amino acids 175–286): C-terminal segment of ALKBH3 (protein)
chain: SLLCNLYRNEKDSVDWHSDDEPSLGRCPIIASLSFGATRTFEMRKKPPPEENGDYTYVERVKIPLDHGTLLIMEGATQADWQHRVPKEYHSREPRVNLTFRTVYPDPRGAPW
modifications: left off: Gal4 DNA-binding domain, end not stated, kept
- yeast two-hybrid interaction with RAD51C [8]: interacted with RAD51C

Molecule: KPSELSKEVGI [synthetic peptide p42–52 of RAD51C]
- Kd [9]: 4 µM
- stoichiometry N [9]: 1

B9: RAD51CΔ19–32 (protein)
chain: MRGKTFRFEMQRDLVSFPQTAEELLEVKPSELSKEVGISKAEALETLQIIRRECLTNKPRYAGTSESHKKCTALELLEQEHTQGFIITFCSALDDILGGGVPLMKTTEICGAPGVGKTQLCMQLAVDVQIPECFGGVAGEAVFIDTEGSFMVDRVVDLATACIQHLQLIAEKHKGEEHRKALEDFTLDNILSHIYYFRCRDYTELLAQVYLLPDFLSEHSKVRLVIVDGIAFPFRHDLDDLSLRTRLLNGLAQQMISLANNHRLAVILTNQMTTKIDRNQALLVPALGESWGHAATIRLIFHWDRKQRLATLYKSPSQKECTVLFQIKPQGFRDTVVTSACSLQTEGSLSTRKRSRDPEEEL
modifications: left off: Gal4 activation domain, end not stated, kept
- yeast two-hybrid interaction with ALKBH3 [4]: remained unaffected
